For seven compounds, Ratio IC50 and IC50 results are on record in ChEMBL document CHEMBL1138306, “New antioxidant polyphenols from the medicinal mushroom Inonotus obliquus” (Bioorg Med Chem Lett, 2007).

What all share (format): functional
A short description of test [1]: Ratio of IC50 for drug to trolox for DPPH radical scavenging activity. In general terms: Loss of DPPH colour is used to gauge radical scavenging.
Test [2] can be described thus: Ratio of IC50 for drug to trolox for ABTS radical scavenging activity. Summed up:
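ABTS radical cation made from 7 mM aqueous ABTS stock reacted with 2.45 mM potassium persulfate, left 12 h in the dark. Radical solution mixed with samples in ethanol. Absorbance read at 734 nm up to 6 min after mixing. IC50 expressed relative to trolox.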

The nature of test [3]: Antioxidant activity assessed as superoxide radical scavenging activity by xanthine oxidase method. Summed up: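 Superoxide generated by xanthine/xanthine oxidase in 50 mM potassium phosphate buffer (pH 7.8) containing 1 mM EDTA, 0.04 mM NBT, 0.18 mM xanthine and 250 mU/mL xanthine oxidase. Samples tested at a series of concentrations. Incubation 30 min at 37 C in the dark. Superoxide reduction of NBT to blue formazan used as read-out. IC50 determined.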

pIC50: −log10 of the molar value.

Take `CC(=O)C1(O)C(c2cc3oc(=O)c4cc(O)c(O)cc4c3c(=O)o2)=Cc2cc(O)c(O)cc21` (stereo unspecified): the Ratio IC50 in test [1] amounted to 1.42; in test [2], 0.58. Further, the pIC50 (in general, the negative decadic logarithm of the IC50, by convention in mol/L) in test [3] was 4.04.

Turning to `Cc1cc(=O)cc(-c2cc(O)c(O)cc2-c2c(O)cc(/C=C/c3ccc(O)c(O)c3)oc2=O)o1`, the Ratio IC50 in test [1] is 0.82; in test [2] it was 0.65. Further, the pIC50 in test [3] was 4.01.

With `O=C(O)/C=C/c1ccc(O)c(O)c1` [CAFFEIC ACID], the Ratio IC50 amounted to 0.41 in test [1] and 0.66 in test [2]. Also, the pIC50 in test [3] was 4.99.

Consider `O=c1oc2cc(/C=C/c3ccc(O)c(O)c3)oc(=O)c2c2cc(O)c(O)cc12` [PHELLIGRIDIN D], for which the Ratio IC50 came out at 1.51 in test [1] and 0.33 in test [2]. In test [3], the pIC50 is 4.07.

Regarding `CC1=CC(=O)C2(O1)C(c1cc3oc(=O)c4cc(O)c(O)cc4c3c(=O)o1)=Cc1cc(O)c(O)cc12` (stereo unspecified) [PHELLIGRIDIN E], the Ratio IC50 in test [1] was determined as 1.57; in test [2], 0.4. Further, the negative logarithm of the IC50 (pIC50) in test [3] was 3.92.

With `O=C1C=C(/C=C/c2ccc(O)c(O)c2)OC12C(c1cc3oc(=O)c4cc(O)c(O)cc4c3c(=O)o1)=Cc1cc(O)c(O)cc12` (stereo unspecified) [PHELLIGRIDIN G], the results for the Ratio IC50 in test [1] and in test [2] were 1.48 and 0.43, respectively. The pIC50 in test [3] is 4.03.

Regarding `O=c1oc(/C=C/c2ccc(O)c(O)c2)cc(O)c1-c1cc(O)c(O)cc1/C=C/c1cc2oc(=O)c3cc(O)c(O)cc3c2c(=O)o1` [PHELLIGRIDIN I], the Ratio IC50 in test [1] came out at 1.45; in test [2], 0.43. For the same compound, the pIC50 in test [3] is 4.03.
